Structures can show the parent of a compound that is named as a salt.
Assays:
Mus musculus [1] = species: Mus musculus; experiment: Electrophysiological responses in closed channel block to NMDA were recorded in 13-day old mouse cortical neuronal cultures.; format: functional
Glutamate NMDA receptor [2] = experiment: Binding affinity was determined towards NMDA receptor using [3H]thienylcyclidine as radioligand; format: protein-complex assay
Summary of the method: (§1)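 Rat (male Sprague–Dawley) whole-brain membranes, washed three times in 50 mM Tris-HCl pH 7.7 and resuspended in 5 mM Tris-HCl at 0.5 mg protein/tube. About 1 nM [3H]TCP final with varied test concentrations. 25 min at room temperature. Nonspecific binding defined with 100 μM PCP. Filtration on PEI-soaked glass-fibre filters and scintillation counting.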

Mus musculus [3] = species: Mus musculus; experiment: In vitro for neuroprotective efficacy to protect cultured cortical neurons from an excitotoxic exposure to NMDA receptor.; format: functional
Mus musculus [4] = species: Mus musculus; experiment: In vitro neuroprotective efficacy determined to protect cultured mouse cortical neurons from an excitotoxic exposure to NMDA; format: functional
Mus musculus [5] = species: Mus musculus; experiment: Electrophysiological responses in open channel block to NMDA were recorded in 13-day old mouse cortical neuronal cultures.; format: functional
[6] = Ratio between closed channel blockade to open channel blockade; format: functional
Summary of the method: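 Whole-cell voltage clamp at −60 mV, room temperature (ca. 23 °C), in day-13 mouse cortical neurons; 100 μM NMDA. Open-channel block: NMDA with compound for 300 s; current at 300 s normalized to peak, % inhibition vs controls. Closed-channel block: 30 min with compound plus 10 μM 7-chlorokynurenate without NMDA, 1–2 min wash, then NMDA response vs two baseline responses. IC50 from Hill-type fit.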

Mus musculus [7] = species: Mus musculus; experiment: Percent inhibition of radioligand [3H]-LSD binding to 5-HT receptor at 10 uM concentration
[8] = molecular target: Alpha-1 adrenergic receptor (Mus musculus) (UniProt P97714+P97717+P97718); experiment: Percent inhibition of radioligand [3H]prazosin binding to alpha-1 receptor at 10 uM concentration; format: protein assay
Sequence of Alpha-1 adrenergic receptor (Mus musculus) (P97714 whole entry, looked up): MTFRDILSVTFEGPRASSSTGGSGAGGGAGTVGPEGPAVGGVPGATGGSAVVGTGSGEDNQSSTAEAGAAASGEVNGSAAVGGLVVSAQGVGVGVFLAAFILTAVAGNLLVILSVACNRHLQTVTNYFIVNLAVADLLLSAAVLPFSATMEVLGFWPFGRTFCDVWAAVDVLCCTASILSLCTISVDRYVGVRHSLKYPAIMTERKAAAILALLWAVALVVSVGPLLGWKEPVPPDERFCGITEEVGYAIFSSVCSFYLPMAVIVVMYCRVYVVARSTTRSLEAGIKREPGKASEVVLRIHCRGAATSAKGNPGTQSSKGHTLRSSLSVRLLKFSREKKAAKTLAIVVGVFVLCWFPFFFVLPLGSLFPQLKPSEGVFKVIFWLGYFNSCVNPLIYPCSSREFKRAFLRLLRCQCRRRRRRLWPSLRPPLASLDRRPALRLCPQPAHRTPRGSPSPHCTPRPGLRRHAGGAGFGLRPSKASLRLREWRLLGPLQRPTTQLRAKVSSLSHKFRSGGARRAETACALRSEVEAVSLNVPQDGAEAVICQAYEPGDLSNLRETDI
Sequence of Alpha-1 adrenergic receptor (Mus musculus) (P97717 whole entry, looked up): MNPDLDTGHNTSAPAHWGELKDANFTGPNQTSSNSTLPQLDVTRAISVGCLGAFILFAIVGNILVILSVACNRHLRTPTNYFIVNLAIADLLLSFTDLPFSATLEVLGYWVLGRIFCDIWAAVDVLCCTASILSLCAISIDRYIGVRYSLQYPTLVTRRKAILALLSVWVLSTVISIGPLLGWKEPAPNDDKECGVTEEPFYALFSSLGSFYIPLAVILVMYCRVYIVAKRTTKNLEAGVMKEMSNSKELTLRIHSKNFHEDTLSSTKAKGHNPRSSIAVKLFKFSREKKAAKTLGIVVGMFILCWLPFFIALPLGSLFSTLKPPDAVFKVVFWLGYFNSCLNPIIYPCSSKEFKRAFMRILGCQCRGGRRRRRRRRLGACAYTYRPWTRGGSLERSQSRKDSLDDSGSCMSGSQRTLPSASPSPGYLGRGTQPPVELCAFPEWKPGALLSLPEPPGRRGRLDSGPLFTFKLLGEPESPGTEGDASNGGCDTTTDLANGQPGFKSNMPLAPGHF
Sequence of Alpha-1 adrenergic receptor (Mus musculus) (P97718 whole entry, looked up): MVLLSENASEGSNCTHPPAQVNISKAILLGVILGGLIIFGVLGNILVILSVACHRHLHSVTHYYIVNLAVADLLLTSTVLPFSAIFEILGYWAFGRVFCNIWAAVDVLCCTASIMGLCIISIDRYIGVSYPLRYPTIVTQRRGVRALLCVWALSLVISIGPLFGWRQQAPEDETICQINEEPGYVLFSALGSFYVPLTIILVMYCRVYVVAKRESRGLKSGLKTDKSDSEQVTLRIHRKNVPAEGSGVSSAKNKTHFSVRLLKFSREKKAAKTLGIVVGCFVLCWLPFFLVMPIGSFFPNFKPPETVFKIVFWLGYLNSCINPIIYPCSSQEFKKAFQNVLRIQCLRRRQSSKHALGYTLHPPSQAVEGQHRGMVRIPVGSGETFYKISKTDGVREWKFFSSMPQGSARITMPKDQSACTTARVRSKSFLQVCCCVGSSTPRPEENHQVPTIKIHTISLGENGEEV

[9] = Percent inhibition of radioligand [3H]NECA binding to A1,A2 receptor at 10 uM concentration
[10] = molecular target: Alpha-2 adrenergic receptor (Mus musculus) (UniProt P30545+Q01338+Q01337); experiment: Percent inhibition of radioligand [3H]rauwolscine binding to alpha-2 receptor at 10 uM concentration; format: protein assay
[11] = molecular target: Beta-adrenergic receptor (Mus musculus) (UniProt P34971+P18762+P25962); experiment: Percent inhibition of radioligand [3H]DHAP binding to beta receptor at 10 uM concentration; format: protein assay
Sequence of Beta-adrenergic receptor (Mus musculus) (P18762 whole entry, looked up): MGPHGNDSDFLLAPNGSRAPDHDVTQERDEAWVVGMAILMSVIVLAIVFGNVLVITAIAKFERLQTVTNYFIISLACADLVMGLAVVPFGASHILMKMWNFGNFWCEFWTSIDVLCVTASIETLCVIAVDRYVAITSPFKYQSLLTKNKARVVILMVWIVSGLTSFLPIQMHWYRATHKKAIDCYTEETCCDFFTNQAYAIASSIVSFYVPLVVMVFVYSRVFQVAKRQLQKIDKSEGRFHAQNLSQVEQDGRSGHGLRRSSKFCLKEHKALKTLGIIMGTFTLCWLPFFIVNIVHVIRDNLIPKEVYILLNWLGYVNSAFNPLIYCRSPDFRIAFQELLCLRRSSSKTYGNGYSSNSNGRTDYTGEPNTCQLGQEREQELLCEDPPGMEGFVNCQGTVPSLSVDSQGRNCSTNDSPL
Sequence of Beta-adrenergic receptor (Mus musculus) (P25962 whole entry, looked up): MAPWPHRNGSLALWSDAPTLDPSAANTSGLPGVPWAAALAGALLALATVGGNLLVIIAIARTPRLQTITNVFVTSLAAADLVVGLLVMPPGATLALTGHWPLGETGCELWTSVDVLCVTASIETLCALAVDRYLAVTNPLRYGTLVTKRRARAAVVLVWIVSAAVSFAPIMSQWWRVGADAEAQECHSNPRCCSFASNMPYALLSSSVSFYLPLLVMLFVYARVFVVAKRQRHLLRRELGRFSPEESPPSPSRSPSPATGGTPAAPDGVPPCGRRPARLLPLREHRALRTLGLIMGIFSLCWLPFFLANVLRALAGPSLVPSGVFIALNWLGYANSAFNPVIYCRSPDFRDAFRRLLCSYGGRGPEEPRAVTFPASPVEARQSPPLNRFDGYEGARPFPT
Sequence of Beta-adrenergic receptor (Mus musculus) (P34971 whole entry, looked up): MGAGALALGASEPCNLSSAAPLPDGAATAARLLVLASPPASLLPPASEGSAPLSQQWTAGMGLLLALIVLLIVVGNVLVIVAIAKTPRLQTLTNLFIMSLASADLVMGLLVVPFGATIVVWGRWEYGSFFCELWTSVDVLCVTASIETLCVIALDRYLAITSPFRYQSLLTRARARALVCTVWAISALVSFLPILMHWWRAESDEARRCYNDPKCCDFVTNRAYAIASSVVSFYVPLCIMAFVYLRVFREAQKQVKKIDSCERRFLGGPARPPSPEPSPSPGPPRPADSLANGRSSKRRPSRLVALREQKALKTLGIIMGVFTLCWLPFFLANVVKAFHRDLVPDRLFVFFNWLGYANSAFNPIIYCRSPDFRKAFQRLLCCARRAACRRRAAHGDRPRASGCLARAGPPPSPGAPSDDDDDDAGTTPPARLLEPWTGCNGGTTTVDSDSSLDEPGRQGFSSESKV

[12] = molecular target: D(2) dopamine receptor (Mus musculus) (UniProt P61168); experiment: Percent inhibition of radioligand [3H]raclopride binding to D2 receptor at 10 uM concentration
Sequence of D(2) dopamine receptor (Mus musculus) (P61168 whole entry): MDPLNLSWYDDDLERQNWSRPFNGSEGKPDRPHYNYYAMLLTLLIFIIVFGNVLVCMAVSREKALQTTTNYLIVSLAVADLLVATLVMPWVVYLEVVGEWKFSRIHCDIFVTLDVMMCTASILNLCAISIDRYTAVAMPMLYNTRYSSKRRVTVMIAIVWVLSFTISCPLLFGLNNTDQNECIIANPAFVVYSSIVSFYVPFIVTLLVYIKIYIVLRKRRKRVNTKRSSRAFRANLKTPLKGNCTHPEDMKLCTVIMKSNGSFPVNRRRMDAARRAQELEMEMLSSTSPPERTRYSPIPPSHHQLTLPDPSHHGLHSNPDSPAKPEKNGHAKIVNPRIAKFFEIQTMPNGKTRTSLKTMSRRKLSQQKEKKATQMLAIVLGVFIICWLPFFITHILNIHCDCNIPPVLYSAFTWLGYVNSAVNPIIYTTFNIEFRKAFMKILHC

[13] = molecular target: D(1A) dopamine receptor (Mus musculus) (UniProt Q61616); experiment: Percent inhibition of radioligand [3H]SCH-23,390 binding to dopamine receptor D1 at 10 uM concentration
Sequence of D(1A) dopamine receptor (Mus musculus) (Q61616 whole entry): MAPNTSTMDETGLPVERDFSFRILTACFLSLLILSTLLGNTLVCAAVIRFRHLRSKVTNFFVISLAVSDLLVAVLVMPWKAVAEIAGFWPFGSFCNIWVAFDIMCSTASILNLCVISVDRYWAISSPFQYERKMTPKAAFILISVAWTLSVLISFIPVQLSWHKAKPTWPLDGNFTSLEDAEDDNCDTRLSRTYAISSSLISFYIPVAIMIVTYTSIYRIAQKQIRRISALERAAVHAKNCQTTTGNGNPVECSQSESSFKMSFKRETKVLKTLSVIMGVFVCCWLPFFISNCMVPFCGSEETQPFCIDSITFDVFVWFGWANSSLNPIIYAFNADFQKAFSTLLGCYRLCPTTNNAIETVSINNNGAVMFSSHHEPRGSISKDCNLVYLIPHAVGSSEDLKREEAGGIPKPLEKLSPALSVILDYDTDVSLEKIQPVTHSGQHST

[14] = molecular target: Histamine H1 receptor (Mus musculus) (UniProt P70174); experiment: Percent inhibition of radioligand [3H]pyrilamine binding to H1 receptor at 10 uM concentration
Sequence of Histamine H1 receptor (Mus musculus) (P70174 whole entry): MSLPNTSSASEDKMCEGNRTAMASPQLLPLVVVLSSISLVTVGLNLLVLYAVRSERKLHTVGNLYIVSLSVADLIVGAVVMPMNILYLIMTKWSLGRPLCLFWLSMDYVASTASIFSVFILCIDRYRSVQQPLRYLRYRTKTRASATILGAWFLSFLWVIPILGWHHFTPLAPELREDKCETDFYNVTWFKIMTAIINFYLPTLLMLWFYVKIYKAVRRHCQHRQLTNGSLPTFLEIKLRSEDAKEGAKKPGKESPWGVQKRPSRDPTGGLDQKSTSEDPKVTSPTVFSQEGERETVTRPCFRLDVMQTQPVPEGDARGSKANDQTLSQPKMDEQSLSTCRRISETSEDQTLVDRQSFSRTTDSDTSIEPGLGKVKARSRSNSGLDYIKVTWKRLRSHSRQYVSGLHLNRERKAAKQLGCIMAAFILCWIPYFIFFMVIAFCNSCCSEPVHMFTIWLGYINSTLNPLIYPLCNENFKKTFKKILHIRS

[15] = molecular target: Muscarinic acetylcholine receptor (Mus musculus) (UniProt Q920H4+Q9ERZ4+P12657+P32211+Q9ERZ3); experiment: Percent inhibition of radioligand [3H]QNB binding to muscarinic receptor at 10 uM concentration; format: protein assay
[16] = molecular target: Opioid receptor (Mus musculus) (UniProt P42866+P32300+P33534); experiment: Percent inhibition of radioligand [3H]-naxalone binding to opiate receptor at 10 uM concentration; format: protein assay
[17] = molecular target: Sigma non-opioid intracellular receptor 1 (Mus musculus) (UniProt O55242); experiment: Percent inhibition of radioligand [3H]DTG binding to sigma receptor at 10 uM concentration
Sequence of Sigma non-opioid intracellular receptor 1 (Mus musculus) (O55242 whole entry): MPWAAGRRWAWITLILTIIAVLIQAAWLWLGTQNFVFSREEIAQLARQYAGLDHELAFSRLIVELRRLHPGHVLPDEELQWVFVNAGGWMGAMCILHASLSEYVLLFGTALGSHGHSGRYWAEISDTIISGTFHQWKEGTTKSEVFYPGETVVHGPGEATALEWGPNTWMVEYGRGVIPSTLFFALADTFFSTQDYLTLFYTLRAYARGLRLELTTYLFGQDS

[18] = Percent inhibition of […] binding to GABA-A benzodiazepine receptor at 10 uM
[19] = molecular target: D(1A) dopamine receptor (Mus musculus) (UniProt Q61616); experiment: Percent inhibition of radioligand [3H]SCH-23390 binding to dopamine receptor D1 at 10 uM concentration
Glutamate NMDA receptor [20] = experiment: Binding affinity was determined towards NMDA receptor using [3H]TCP as radioligand in rat
Summary of the method: as §1, with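 “counting. Ki from EBDA/LIGAND; mean ± SEM of ≥3 determinations in triplicate.” for “counting.”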

In the case of `C[C@]12N[C@H](Cc3ccccc31)c1ccccc12` [DIZOCILPINE MALEATE], the IC50 (Mus musculus [1]) is reported as 5.8 nM.
In the case of `CCOC1(OCC)C2c3c(C)cccc3C([n+]3ccccc32)C1(C)C` (configuration not stated), the Ki (Glutamate NMDA receptor [2]) is reported as 46 nM.
`CCOC1(OCC)C2c3cc([N+](=O)[O-])ccc3C([n+]3ccccc32)C1(C)C.[O-][Cl+3]([O-])([O-])[O-]` (configuration not stated) gave an IC50 (Mus musculus [3]) of 15300 nM and a Ki (Glutamate NMDA receptor [2]) of 2760 nM.
With `CCCOC1(OCCC)C2c3ccccc3C([n+]3ccccc32)C1(C)C.[O-][Cl+3]([O-])([O-])[O-]` (configuration not stated) the IC50 (Mus musculus [4]; Mus musculus) was 85 nM and the Ki (Glutamate NMDA receptor [2]) was 12 nM.
`CCOC1(OCC)C2c3ccccc3C([n+]3ccccc32)C1(C)C` (single isomer, unassigned; (+)) [listing 1 of 2 here] showed an IC50 (Mus musculus [4]; Mus musculus) of 50 nM and a Ki (Glutamate NMDA receptor [2]) of 11 nM.
In the case of `CCOC1(OCC)C2c3ccccc3C([n+]3ccccc32)C1(C)C` (racemic) [listing 1 of 2 here], the IC50 (Mus musculus [5]) is reported as 260 nM and the Ki (Glutamate NMDA receptor [2]) is reported as 8 nM.
`CCOC1(OCC)C2c3ccccc3C([n+]3ccccc32)C1(C)C` (single isomer, unassigned; (-)) [listing 1 of 2 here] showed an IC50 (Mus musculus [4]) of 26 nM and a Ki (Glutamate NMDA receptor [2]) of 4 nM.
With `CC1(C)C2c3ccccc3C(c3cccc[n+]32)C12OCCCO2` (configuration not stated) the Ki (Glutamate NMDA receptor [2]) was 2900 nM.
Work on `CCOC1(OCC)C2c3ccccc3C([n+]3ccccc32)C1(OCC)OCC` (configuration not stated) yielded a Ki (Glutamate NMDA receptor [2]) of 4990 nM.
For `CCOC1(OCC)C2c3ccccc3C([n+]3cccc(OC)c32)C1(C)C` (configuration not stated), the Ki (Glutamate NMDA receptor [2]) was 26 nM.
Work on `c1ccc(C2(N3CCCCC3)CCCCC2)cc1` [PHENCYCLIDINE] yielded a Ki (Glutamate NMDA receptor [2]) of 38 nM.
`CCOC1(OCC)C2c3ccccc3C(C1C)[n+]1ccccc12.[O-][Cl+3]([O-])([O-])[O-]` (stereo in doubt; 1b) gave an IC50 (Mus musculus [4]) of 1160 nM and a Ki (Glutamate NMDA receptor [2]) of 34 nM.
With `CCOC1(OCC)C2c3cc(OC)ccc3C([n+]3ccccc32)C1(C)C` (configuration not stated) the IC50 (Mus musculus [4]; Mus musculus) was 157 nM and the Ki (Glutamate NMDA receptor [2]) was 4 nM.
`CC1(C)C(=O)C2c3ccccc3C1[n+]1ccccc12` (configuration not stated) gave a Ki (Glutamate NMDA receptor [2]) of over 10000 nM.
Molecule `CCOC1(OCC)CC2c3ccccc3C1c1cccc[n+]12` (configuration not stated) has an IC50 (Mus musculus [4]; Mus musculus) of 95000 nM and a Ki (Glutamate NMDA receptor [2]) of 3800 nM.
In the case of `CCOC1(OCC)C2c3ccc(OC)cc3C([n+]3ccccc32)C1(C)C` (configuration not stated), the Ki (Glutamate NMDA receptor [2]) is reported as 123 nM.
`CCOC1(OCC)C2c3c(OC(C)=O)cccc3C([n+]3ccccc32)C1(C)C` (configuration not stated) showed a Ki (Glutamate NMDA receptor [2]) of 26 nM.
In the case of `CCOC1(OCC)C2(C)c3ccccc3C([n+]3ccccc32)C1(C)C.[O-][Cl+3]([O-])([O-])[O-]` (configuration not stated), the IC50 (Mus musculus [4]; Mus musculus) is reported as 32 nM and the Ki (Glutamate NMDA receptor [2]) is reported as 11 nM.
Molecule `CCOC1(OCC)C2c3cccc(C)c3C([n+]3ccccc32)C1(C)C` (configuration not stated) has a Ki (Glutamate NMDA receptor [2]) of 455 nM.
For `CCOC1(OCC)C2c3c(OC)cccc3C([n+]3ccccc32)C1(C)C` (configuration not stated), the IC50 (Mus musculus [4]; Mus musculus) was 22 nM and the Ki (Glutamate NMDA receptor [2]) was 13 nM.
`CCOC1(OCC)C2c3c(OC(C)C)cccc3C([n+]3ccccc32)C1(C)C` (configuration not stated) gave a Ki (Glutamate NMDA receptor [2]) of 48 nM.
In the case of `CCOC1(OCC)C2c3cc(Cl)ccc3C([n+]3ccccc32)C1(C)C` (configuration not stated), the Ki (Glutamate NMDA receptor [2]) is reported as 12 nM.
Molecule `CCOC1(OCC)C2c3ccccc3C([n+]3c(C)cccc32)C1(C)C` (configuration not stated) has a Ki (Glutamate NMDA receptor [2]) of 314 nM.
For `CCOC1(OCC)C2c3cc(Br)ccc3C([n+]3ccccc32)C1(C)C.[O-][Cl+3]([O-])([O-])[O-]` (configuration not stated), the IC50 (Mus musculus [4]; Mus musculus) was 173 nM and the Ki (Glutamate NMDA receptor [2]) was 52 nM.
`CCOC1(OCC)C2c3ccccc3C([n+]3ccccc32)C1(C)C` (racemic) [listing 2 of 2 here] gave a Ratio [6] of over 384 CC/OC.
With `COC1(OC)C2c3ccccc3C([n+]3ccccc32)C1(C)C` (configuration not stated) the Ki (Glutamate NMDA receptor [2]) was 103 nM.
`CCOC1(OCC)C2c3ccccc3C([n+]3ccccc32)C1(C)C` (single isomer, unassigned; (-)) [listing 2 of 2 here] gave an inhibition (Mus musculus [7]) of 11%, an inhibition [8] of 23% and an inhibition [9] of 3%. The inhibition [10] was 32%, the inhibition [11] was 3% and the inhibition [12] was 9%. It also gave an inhibition [13] of 1%, an inhibition [14] of 0% and an inhibition [15] of 50%. It also gave an inhibition [16] of 51% and an inhibition [17] of 21%.
With `CCOC1(OCC)C2c3cc(C(F)(F)F)ccc3C([n+]3ccccc32)C1(C)C` (configuration not stated) the Ki (Glutamate NMDA receptor [2]) was 401 nM.
In the case of `CCOC1(OCC)C2c3c(O)cccc3C([n+]3ccccc32)C1(C)C` (configuration not stated), the Ki (Glutamate NMDA receptor [2]) is reported as 8 nM.
For `CCOC1(OCC)C2c3ccccc3C([n+]3ccccc32)C1(CC)CC` (configuration not stated), the Ki (Glutamate NMDA receptor [2]) was 11 nM.
With `CCOC1(OCC)C2c3cccc(OC)c3C([n+]3ccccc32)C1(C)C` (configuration not stated) the Ki (Glutamate NMDA receptor [2]) was 1840 nM.
In the case of `CCOC1(OCC)C2c3c(Br)cccc3C([n+]3ccccc32)C1(C)C.[O-][Cl+3]([O-])([O-])[O-]` (configuration not stated), the IC50 (Mus musculus [4]; Mus musculus) is reported as 1040 nM and the Ki (Glutamate NMDA receptor [2]) is reported as 132 nM.
With `CC1(C)C2c3ccccc3C(c3cccc[n+]32)C12OCCO2` (configuration not stated) the Ki (Glutamate NMDA receptor [2]) was 3460 nM.
With `CCOC1C2c3ccccc3C([n+]3ccccc32)C1(C)C` (stereo in doubt; 7a) the Ki (Glutamate NMDA receptor [2]) was 465 nM.
`CCOC1(OCC)C2c3ccccc3C([n+]3ccccc32)C1(C)C` (single isomer, unassigned; (+)) [listing 2 of 2 here] showed an inhibition (Mus musculus [7]) of 12%, an inhibition [8] of 51% and an inhibition [9] of 1%. The inhibition [10] was 52%, the inhibition [18] was 14% and the inhibition [11] was 4%. It also gave an inhibition [12] of 20%, an inhibition [19] of 7% and an inhibition [14] of 55%. The inhibition [15] was 53%, the inhibition [16] was 73% and the inhibition [17] was 31%.
In the case of `CCOC1(OCC)C2c3c(OC)ccc(OC)c3C([n+]3ccccc32)C1(C)C` (configuration not stated), the Ki (Glutamate NMDA receptor [2]) is reported as over 10000 nM.
Molecule `CCOC1(OCC)C2c3ccccc3C(C1C)[n+]1ccccc12.[O-][Cl+3]([O-])([O-])[O-]` (stereo in doubt; 1a) has an IC50 (Mus musculus [4]; Mus musculus) of 810 nM and a Ki (Glutamate NMDA receptor [20]) of 115 nM.
For `CCOC1C2c3ccccc3C([n+]3ccccc32)C1(C)C` (stereo in doubt; 7b), the Ki (Glutamate NMDA receptor [2]) was 1880 nM.

Source: ChEMBL document CHEMBL1127300, “Identification, synthesis, and characterization of a unique class of N-methyl-D-aspartate antagonists. The 6,11-ethanobenzo[b]quinolizinium cation” (J Med Chem, 1994)
